MC4R antagonist: antagonists of human melanocortin 4 receptor (MC4R); actives 0.48% (n = 360,000); AID 540295; P32245; inhibition, % at 6.5 µM; MC4R-expressing cells, MTII-stimulated cAMP, LANCE TR-FRET;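 active = inhibition above its plate's cutoff, the mean of tested wells on that plate plus 3 SD, cut at about 29% in these data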;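 note: 0% = Melanotan II alone and 100% = Melanotan II plus saturating MCL0020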
Target sequence (P32245 whole entry, looked up): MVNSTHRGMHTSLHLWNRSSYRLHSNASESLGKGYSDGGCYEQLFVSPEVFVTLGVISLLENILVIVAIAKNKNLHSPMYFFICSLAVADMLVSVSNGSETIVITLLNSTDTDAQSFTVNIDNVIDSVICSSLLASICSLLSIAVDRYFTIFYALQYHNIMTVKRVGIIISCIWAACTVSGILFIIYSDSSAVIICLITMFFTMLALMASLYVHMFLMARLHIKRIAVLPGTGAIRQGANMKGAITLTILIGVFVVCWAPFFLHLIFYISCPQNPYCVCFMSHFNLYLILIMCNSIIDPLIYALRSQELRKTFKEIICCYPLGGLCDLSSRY
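Material: human MC4R-expressing U2OS cells. Probe or stimulus: Melanotan II challenge. Dosing: 6.5 µM single dose. Times: 30-min compound, 1-h challenge, 1-h detection, room temperature. Technique: TR-FRET with Eu-cAMP and labeled anti-cAMP, 671 nm. Replication: singlicate.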
F508del corr: CFTR F508del correction in bronchial cells; actives 0.36% (n = 350,000); CFBE cells, YFP halide quenching; stimulated with forskolin plus potentiator P3; % fluorescence drop versus neutral controls; activity (quench increase), % at 7.58 µM;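 active = mean added fluorescence quench of at least 8% versus neutral control, with both replicates also reaching 8%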;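 note: cells transiently co-express mutant CFTR-F508del with the halide-sensitive YFP; corrector assay measuring rescue of mutant channel to the surface after 24 h compound exposure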
MC4R barr agon: human MC4R agonism via beta-arrestin | P32245 | U2OS MC4R beta-arrestin complementation, luminescence; percent of melanotan II response, DMSO zero | activation, % at 8.9 µM | actives 0.98% (n = 360,000) | AID 540308;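 active = activation above a per-plate cutoff, the mean activation of sample wells on that plate plus 3 SD, cut at about 8% in these data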
SMARCA2 act: SMARCA2 function activation, primary screen; MG213 cells, MMTV-luciferase reporter, dexamethasone, overnight; activation, % at 9.1 µM; actives 1% (n = 370,000); in the data active = activation above about 7.8%;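 note: 0% = vehicle wells and 100% = reference activator wells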
SMARCA2 conf: confirmation of SMARCA2 (BRM) function activators; shares compounds with SMARCA2 act; MG213 cells, MMTV-luciferase with dexamethasone, luminescence, overnight; MG213 cells expressing E1A, Rb sequestered; DMSO wells 0%, reference activator 100%; activation, % at 9.1 µM; actives 30% (n = 3,500); AID 652260;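 active = activation above its plate's cutoff, the mean activation of tested wells plus 3 SD, cut at about 7.9% in these data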
VP16 Luc act: counter-screen for SMARCA2 activators: GAL4-VP16 luciferase reporter activation; shares compounds with SMARCA2 act; HEK293 GAL4-VP16 pG5luc reporter, luciferase luminescence; scaled: DMSO wells 0%, SAHA wells 100%; activation, % at 9.1 µM; actives 41% (n = 3,500); AID 686939;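 active = activation above the solvent-only control well mean plus 3 SD, averaged across control plates, cut at about 5.2% in these data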
* hit, by the source's call; / = no result shown. Rows were chosen to be rich in hits. Some 2.1% of all compounds tested hit in one or more screens of this group.

SMILES	MC4R antagonist	F508del corr	MC4R barr agon	SMARCA2 act	SMARCA2 conf	VP16 Luc act
CCOC(=O)c1c(NC(=O)C(NCCN(C)C)c2ccccc2)sc2c1CCCC2 (configuration not stated)	-2.2	1.4	-2.1	12.8*	-13.5	4.3
O=C(c1ccc(Cl)c([N+](=O)[O-])c1)N(Cc1cccc(Cl)c1)C1CCS(=O)(=O)C1 (configuration not stated)	26.6	/	-3.9	10.1*	-4.2	0.9
O=C(Nc1ccccc1Cl)c1cc2ccccc2o/c1=N\O	-4.8	1.1	3.7	10.9*	15.4*	16.2*
COc1ccc(S(=O)(=O)N(C)C[C@H]2OCCCC[C@H](C)Oc3ccc(NC(=O)Nc4ccc5c(c4)OCO5)cc3C(=O)N([C@H](C)CO)C[C@H]2C)cc1	/	2.0	/	/	/	/
CC(C)NC(=O)CSc1nc(-c2ccccc2)cs1	1.0	2.1	-0.6	3.2	/	/
Cn1c2ccc(F)cc2c2nnc(SCCN3CCOCC3)nc21	12.9	-0.1	-0.8	12.6*	3.0	2.4
CN(C)Cc1ccc(CNC(=O)c2ccc(Cl)c(S(=O)(=O)NC3CC3)c2)cc1	0.2	1.5	-2.1	9.0*	0.3	2.9
O=C(C[C@@H]1CC[C@@H](NC(=O)c2ccc(F)cc2)[C@H](CO)O1)NCc1ccncn1	/	2.3	/	/	/	/
CNC[C@@H]1OCCCC[C@H](C)Oc2ccc(NC(=O)C3CCCCC3)cc2C(=O)N([C@@H](C)CO)C[C@@H]1C	/	-0.7	/	/	/	/
O=C(NN=C1CCCC1)c1cccc(O)c1	-6.1	-0.7	-0.1	8.9*	2.5	1.0
COc1ccccc1NS(=O)(=O)c1cc(NC(=O)/C=C/c2cccs2)ccc1N1CCOCC1	-4.3	/	-1.7	17.7*	9.2*	3.4
C/C(=N\NC(=O)c1c[nH]c2ccccc12)c1ccccn1	1.0	6.7	-1.3	0.2	/	/
COc1ccccc1Nc1nc(N)nc(CCl)n1	15.1	0.1	5.2	-2.0	/	/
Cc1cc(-c2cn3ccccc3n2)c(C)n1-c1ccccc1	-0.5	3.9	-0.6	10.2*	5.5	8.2*
C[C@@H]1CCCCO[C@@H](CN(C)C(=O)Nc2ccc(C(F)(F)F)cc2)[C@H](C)CN([C@@H](C)CO)C(=O)c2cc(NS(C)(=O)=O)ccc2O1	/	3.2	/	/	/	/
O=C(Nc1c(C(=O)Nc2ccccc2)cnn1-c1ccccc1)c1ccco1	-0.9	-0.6	-0.9	9.8*	1.0	-0.3
Cc1ccc(S(=O)(=O)N2CCOCC2)cc1C(=O)NCc1cccnc1	7.0	-1.7	-0.8	10.2*	0.2	0.9
Clc1ccc(/C=C/c2nc3ccccc3[nH]2)cc1	4.1	/	0.4	1.6	/	/
Cc1ccccc1CNC(=O)Cc1ccccc1[N+](=O)[O-]	0.8	/	1.9	2.4	/	/
Cn1c(N)c(C(=O)COC(=O)C2Cc3ccccc3CN2S(C)(=O)=O)c(=O)n(C)c1=O (configuration not stated)	-2.7	1.3	1.6	8.4*	-4.5	1.0
CC(=O)Nc1ccc(NC(=O)CN2CCN(c3cccc(C(F)(F)F)c3)CC2)cc1	7.5	/	1.7	/	/	/
C[C@@H]1CCCCO[C@@H](CN(C)C(=O)Nc2ccc3c(c2)OCO3)[C@H](C)CN([C@@H](C)CO)C(=O)c2cc(NC(=O)c3ccccc3)ccc2O1	/	2.1	/	/	/	/
CO[C@H]1CN(C)C(=O)c2cc(NC(=O)Cc3ccccc3)ccc2OC[C@H](C)NC[C@@H]1C	/	-1.9	/	/	/	/
CCOC(=O)C1CCN(C(=O)Nc2ccccc2Cl)CC1	0.4	/	-1.5	0.9	/	/
CC(C)c1ccc2[nH]c3nc(SCC(=O)N4CCOCC4)nnc3c2c1	5.5	3.2	-3.9	9.7*	3.7	5.8*
SMILES	MC4R antagonist	F508del corr	MC4R barr agon	SMARCA2 act	SMARCA2 conf	VP16 Luc act
Cc1ccc(-c2nnc(-c3cc(C)on3)o2)cc1	7.6	-1.1	-0.4	9.0*	7.0	9.2*
C[C@@H]1CN([C@H](C)CO)C(=O)c2cc(NC(=O)C3CCCCC3)ccc2O[C@@H](C)CCCCO[C@H]1CN(C)S(=O)(=O)c1ccc(Cl)cc1	/	-1.2	/	/	/	/
NC(Cc1ccccc1)c1csc(NC(=O)Nc2ccccc2Oc2ccccc2)n1 (configuration not stated)	5.2	0.2	5.1	-6.7	/	/
C[C@@H]1CN([C@H](C)CO)C(=O)Cc2cc(NC(=O)Nc3ccc(F)cc3)ccc2O[C@H]1CN(C)C	/	-0.9	/	/	/	/
COc1ccccc1S(=O)(=O)N[C@H]1CC[C@@H](CCNC(=O)C2CCOCC2)O[C@@H]1CO	/	-2.6	/	/	/	/
Cc1ccc(N(C(=O)c2csnn2)C(C(=O)NC2CCCCC2)c2cccnc2)cc1 (configuration not stated)	20.6	-1.7	-2.2	9.6*	-2.1	3.9
COc1ccc(S(=O)(=O)Nc2ccc3c(c2)CC(=O)N([C@@H](C)CO)C[C@@H](C)[C@@H](CN(C)Cc2ccc(C(=O)O)cc2)O3)cc1	/	3.4	/	/	/	/
CCc1sc(NC(=O)CN2CCOCC2)nc1-c1ccccc1	4.3	4.3	-0.9	8.7*	-2.7	-1.9
O=C1O[C@@H](c2ccccc2)[C@@H](c2ccccc2)N2[C@@H](c3ccc(O)cc3)[C@]3(C(=O)Nc4ccc(C#CC5(O)CCCCCC5)cc43)[C@@H](C(=O)NC[C@H](O)c3ccccc3)[C@H]12	/	-2.7	/	/	/	/
C[C@H](NC(=O)C[C@@H]1C[C@H]2c3cc(NC(=O)C4CCC4)ccc3O[C@H]2[C@@H](CO)O1)c1ccccc1	/	-2.6	/	/	/	/
O=C(CSc1nnc(-c2ccc(O)cc2)o1)Nc1ccccc1	-1.2	2.6	0.6	8.6*	11.2*	8.1*
O=C(NCc1cccnc1)c1cccs1	0.1	3.5	-1.1	9.5*	1.8	-0.3
CCC(=O)Nc1ccc2c(c1)OC[C@H](C)N(C(=O)Cc1cccnc1)C[C@@H](C)[C@H](OC)CN(C)C2=O	/	2.7	/	/	/	/
COC(=O)c1ccc(/C=C2\CCn3c2nc2cc(C(=O)O)ccc2c3=O)cc1	12.5	/	0.2	/	/	/
CCOC(=O)c1sc(=NC(=O)c2cccs2)n(C)c1C	-6.5	-0.9	1.6	11.9*	7.6	13.7*
COc1ccc(-c2nc(C#N)c(NCc3cccnc3)o2)cc1OC	-5.4	/	-1.4	10.1*	-2.2	2.7
COc1ccc(C(=O)NC2CCCCC2)cc1S(=O)(=O)N1CCOCC1	-1.7	0.7	-1.9	14.7*	-2.0	-1.3
O=S(=O)(NC1CCc2ccccc21)c1ccccc1 (configuration not stated)	3.7	2.7	0.4	2.9	/	/
O=C(Nc1ccc(-c2csc(Nc3cccc(C(F)(F)F)c3)n2)cc1)c1ccccc1	23.4	0.0	1.6	2.0	/	/
COc1ccccc1NS(=O)(=O)c1cc(NC(=O)c2ccc(NC(C)=O)cc2)ccc1N1CCOCC1	15.2	-7.7	-1.3	17.5*	16.2*	2.9
CCOc1ccc(C(=O)c2ccc(OCC)c(N)c2)cc1N	3.7	/	-1.1	8.6*	6.2	6.5*
Cc1ccc(CC(=O)Nc2nc3ccccc3s2)cc1	-1.8	/	1.1	-2.8	/	/
C[C@@H]1CN([C@H](C)CO)C(=O)c2cc(NC(=O)CCC(F)(F)F)ccc2O[C@@H](C)CCCCO[C@H]1CN(C)C(=O)CCC(F)(F)F	/	-0.6	/	/	/	/
CCCNC(=O)N1CC2(C1)[C@@H](c1ccccc1)[C@H](CO)N2Cc1ccc(F)cc1	/	3.8	/	/	/	/
O=C1N=C(N2CCN(c3ccccc3)CC2)S/C1=C\c1ccco1	-6.9	-0.5	4.3	-2.5	/	/
Cc1cc2nc(-c3ccc(SCC(=O)N4CCN(C(=O)c5ccco5)CC4)nc3)[nH]c2cc1C	6.2	/	1.1	10.2*	9.2*	8.8*

Assay outcomes: PubChem BioAssay, several laboratories
